Results published in ChEMBL document CHEMBL4184124, “Progress in antischistosomal N,N'-diaryl urea SAR” (Bioorg Med Chem Lett, 2018).
Converted amounts (≈) assume the structure as drawn. The source made the active and inactive calls. The rule behind the calls is not given here.

Assays:
[1] = Drug uptake in Swiss mouse plasma at 100 mg/kg, po administered as single dose via gavage measured after 4 to 48 hrs by LC-MS analysis; assay type: ADME, organism-based; details: in vivo
In short: (§1)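 Single 100 mg/kg oral dose given to non-infected male Swiss outbred mice; plasma sampled over 48 h post-dose; n=2 mice per time point, mean values. AUC taken to last measured concentration.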

HFF = test: Cytotoxicity against HFF; assay type: cell-based; details: Homo sapiens
[2] = Kinetic solubility of the compound in phosphate buffer at pH 6.5 by nephelometric method; assay type: physicochemical; details: read-out: Kinetic_solubility
In short: (§2)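 DMSO stocks spiked into pH 6.5 phosphate buffer or 0.01 M HCl (approx. pH 2.0); nephelometry gave a solubility concentration range.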

Schistosoma mansoni [3] = test: Antischistosomal activity against Schistosoma mansoni cercariae infected in NMRI mouse assessed as reduction in worm burden at 100 mg/kg, po administered as single dose via gavage measured after 21 days relative to control; assay type: functional; set-up: scale not given: the % may be the effect or the level left
In short: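 Infected mice given a single 100 mg/kg oral dose; efficacy read as worm burden reduction (%).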

Schistosoma mansoni [4] = test: Antischistosomal activity against newly transformed stage of Schistosoma mansoni assessed as parasite death at 10 uM; assay type: functional, organism-based
In short: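 Newly transformed schistosomula exposed at 10 µM as a screen for killing; active compounds then titrated to give IC50.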

[5] = Tmax in Swiss mouse at 100 mg/kg, po administered as single dose via gavage by LC-MS analysis; assay type: ADME, organism-based; details: in vivo; in short: as §1
[6] = AUC (0 to last) in Swiss mouse at 100 mg/kg, po administered as single dose via gavage by LC-MS analysis; assay type: ADME, organism-based; set-up: dose 100 mg/kg, time 0 - last, route oral; details: in vivo; in short: as §1
[7] = Octanol-[…] partition coefficient, log D of the compound at pH 7.4 by RP-HPLC method
Schistosoma mansoni [8] = test: Antischistosomal activity against adult stage of Schistosoma mansoni measured after 72 hrs by microscopic analysis; assay type: functional, organism-based
[9] = Intrinsic clearance in mouse liver microsomes assessed per mg protein after 60 mins in presence of NADPH generating system; assay type: ADME, microsome; details: 1 h
[10] = Intrinsic clearance in human liver microsomes assessed per mg protein after 60 mins in presence of NADPH generating system; assay type: ADME, microsome; details: 1 h
[11] = Kinetic solubility of the compound in 0.01M HCl at pH 2 by nephelometric method; assay type: physicochemical; details: read-out: Kinetic_solubility; in short: as §2
[12] = Cmax in Swiss mouse at 100 mg/kg, po administered as single dose via gavage by LC-MS analysis; assay type: ADME, organism-based; set-up: dose 100 mg/kg, route oral; details: in vivo; in short: as §1
[13] = Half-life in Swiss mouse at 100 mg/kg, po administered as single dose via gavage by LC-MS analysis; assay type: ADME, organism-based; details: in vivo; in short: as §1
Schistosoma mansoni [14] = test: Antischistosomal activity against newly transformed stage of Schistosoma mansoni measured after 72 hrs by microscopic analysis; assay type: functional, organism-based
In short: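 Newly transformed schistosomula were first screened at 10 µM; compounds that killed them were then run as a concentration titration to derive IC50 values.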

HEK293 = test: Cytotoxicity against HEK293 cells; assay type: cell-based; details: Homo sapiens
[15] = Cytotoxicity against human HC04 cells; assay type: cell-based
U2OS = test: Cytotoxicity against human U2OS cells; assay type: cell-based
[16] = Plasma concentration in Swiss mouse at 100 mg/kg, po administered as single dose via gavage measured up to 48 hrs by LC-MS analysis; assay type: ADME, organism-based; in short: as §1

Row | Compound | Drug uptake [1] | IC50 (HFF) [µM] | solubility kinetic [2] [µg/mL] | Activity (Schistosoma mansoni [3]) [%] | Activity (Schistosoma mansoni [4]) | Tmax [5] [h] | AUC(0-t) [6] [µM·h] | chromatographic logD [7] | IC50 (Schistosoma mansoni [8]) [µM] | CLH [9] [µL/min/mg] | CLH [10] [µL/min/mg] | solubility kinetic [11] [µg/mL] | Cmax [12] [µM] | half-life [13] [h] | IC50 (Schistosoma mansoni [14]) [µM] | IC50 (HEK293) [µM] | IC50 [15] [µM] | IC50 (U2OS) [µM] | concentration at 48 h [16] [µM]
1 | O=C(Nc1ccnc(C(F)(F)F)c1)Nc1ccnc(C(F)(F)F)c1 | Active | > 100 | 12.5 to 25 (≈ 35.7 to 71.4 µM) | 20 | Active | 4 | 953 | 3 | 0.88 | < 7 | < 7 | 12.5 to 25 (≈ 35.7 to 71.4 µM) | 40 | 10 | 2.4 | > 100 | > 100 | > 100 | –
2 | O=C(Nc1ccc2c(c1)OC(F)(F)O2)Nc1ccc2c(c1)OC(F)(F)O2 | – | 79 | < 1.6 | 0 | Active | – | 679 | 4.4 | 0.49 | 12 | < 7 | < 1.6 | 25 | 13 | 0.26 | > 100 | > 100 | > 100 | > 5
3 | Cc1cc(NC(=O)Nc2ccc(F)c(C(F)(F)F)c2)on1 | – | – | 6.3 to 12.5 (≈ 20.8 to 41.2 µM) | – | – | – | – | 3.2 | – | 108 | 73 | 12.5 to 25 (≈ 41.2 to 82.4 µM) | – | – | – | – | – | – | –
4 | O=C(Nc1ccncc1)Nc1ccc(F)c(C(F)(F)F)c1 | – | – | 6.3 to 12.5 (≈ 21.1 to 41.8 µM) | – | Active | – | – | 3.2 | > 10 | 37 | 12 | 6.3 to 12.5 (≈ 21.1 to 41.8 µM) | – | – | 5.6 | – | – | – | –
5 | O=C(Nc1ccc2c(c1)OC(F)(F)O2)Nc1ccc(F)c(C(F)(F)F)c1 | – | 67 | < 1.6 | 0 | Active | – | 989 | 4.5 | 0.49 | < 7 | < 7 | < 1.6 | 27 | – | 0.21 | > 100 | > 100 | > 100 | > 5
6 | CC(=O)c1ccc(NC(=O)Nc2ccc(F)c(C(F)(F)F)c2)cc1 | – | – | < 1.6 | – | – | – | – | 3.6 | – | 14 | 16 | < 1.6 | – | – | – | – | – | – | –
7 | O=C(Nc1cccnc1)Nc1ccc(F)c(C(F)(F)F)c1 | – | – | 12.5 to 25 (≈ 41.8 to 83.5 µM) | – | – | – | – | 3 | – | 154 | 13 | 50 to 100 (≈ 167 to 334 µM) | – | – | – | – | – | – | –
8 | O=C(Nc1ccc(F)c(C(F)(F)F)c1)Nc1ccccn1 | – | – | < 1.6 | – | – | – | – | 3.7 | – | 705 | 188 | 1.6 to 3.1 (≈ 5.35 to 10.4 µM) | – | – | – | – | – | – | –
9 | NC(=O)c1ccc(NC(=O)Nc2ccc(F)c(C(F)(F)F)c2)cc1 | – | – | 6.3 to 12.5 (≈ 18.5 to 36.6 µM) | – | – | – | – | 2.7 | – | 22 | 28 | 6.3 to 12.5 (≈ 18.5 to 36.6 µM) | – | – | – | – | – | – | –
10 | O=C(Nc1ccc(F)c(C(F)(F)F)c1)Nc1cnccn1 | – | – | < 1.6 | – | – | – | – | 3 | – | 160 | 210 | 1.6 to 3.1 (≈ 5.33 to 10.3 µM) | – | – | – | – | – | – | –
11 | O=C(Nc1ccc(C(=O)O)cc1)Nc1ccc(F)c(C(F)(F)F)c1 | – | – | 12.5 to 25 (≈ 36.5 to 73 µM) | – | – | – | – | 1.5 | – | < 7 | < 7 | < 1.6 | – | – | – | – | – | – | –
12 | O=C(Nc1ccncc1)Nc1ccncc1 | – | – | 12.5 to 25 (≈ 58.3 to 117 µM) | – | – | – | – | 1.3 | – | 188 | < 7 | > 100 | – | – | – | – | – | – | –
13 | O=C(Nc1cccc(C(=O)O)c1)Nc1ccc(F)c(C(F)(F)F)c1 | – | – | 12.5 to 25 (≈ 36.5 to 73 µM) | – | – | – | – | 1.6 | – | < 7 | < 7 | 1.6 to 3.1 (≈ 4.67 to 9.06 µM) | – | – | – | – | – | – | –
14 | O=C(Nc1cnccn1)Nc1cnccn1 | – | – | 6.3 to 12.5 (≈ 29.1 to 57.8 µM) | – | – | – | – | 0.8 | – | 157 | 18 | 6.3 to 12.5 (≈ 29.1 to 57.8 µM) | – | – | – | – | – | – | –
15 | N#Cc1ccc(NC(=O)Nc2ccnc(C(F)(F)F)c2)cc1 | – | > 100 | 1.6 to 3.1 (≈ 5.22 to 10.1 µM) | 1.6 | Active | 2 | 175 | 3 | 3.3 | < 7 | < 7 | 1.6 to 3.1 (≈ 5.22 to 10.1 µM) | 20 | 2.3 | 1.9 | > 100 | > 100 | > 100 | –
16 | N#Cc1ccc(NC(=O)Nc2ccc(F)c(C(F)(F)F)c2)cc1 | – | 60 | < 1.6 | 37 | Active | 4 | 216 | 3.8 | 0.94 | 12 | < 7 | < 1.6 | 31 | 2.7 | 1.6 | > 100 | > 100 | > 100 | –
17 | NC(=O)c1ccccc1NC(=O)Nc1ccc(F)c(C(F)(F)F)c1 | – | – | 1.6 to 3.1 (≈ 4.69 to 9.08 µM) | – | – | – | – | 3.3 | – | 69 | 81 | 1.6 to 3.1 (≈ 4.69 to 9.08 µM) | – | – | – | – | – | – | –
18 | O=C(Nc1ccnc(C(F)(F)F)c1)Nc1ccc2c(c1)OC(F)(F)O2 | – | 80 | 3.1 to 6.3 (≈ 8.58 to 17.4 µM) | 2.1 | Active | – | 2270 | 3.7 | 0.75 | 16 | < 7 | 3.1 to 6.3 (≈ 8.58 to 17.4 µM) | 55 | – | 1.3 | > 100 | > 100 | > 100 | > 5
